Test results taken from ChEMBL document CHEMBL5247575 (J Med Chem, 2018).

These molecules were tested on Acinetobacter baumannii (assay: Synergistic antibacterial activity against Acinetobacter baumannii PR448 producing OXA-23 assessed as cefepime MIC at 8 ug/ml by broth microdilution method). Conditions: dose 8 µg/ml.
Type: functional
Outline: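 Broth microdilution per CLSI guidelines in frozen panels. Test compound held at fixed 8 mg/L while the partner β-lactam concentration was increased. Run in triplicate; modal MIC reported.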

Compound	MIC
O=C(NNC(=O)[C@@H]1CC[C@@H]2CN1C(=O)N2OS(=O)(=O)O)[C@@H]1CCNC1	8 µg/mL

Each molecule was assayed on Acinetobacter baumannii (assay: Synergistic antibacterial activity against Acinetobacter baumannii PR474 producing OXA-23/24/40 assessed as cefepime MIC at 4 ug/ml by broth microdilution method). Conditions: dose 4 µg/ml.
Type: functional

Compound	MIC
O=C(NNC(=O)[C@@H]1CC[C@@H]2CN1C(=O)N2OS(=O)(=O)O)[C@@H]1CCNC1	8 µg/mL

Each molecule was assayed on Klebsiella pneumoniae (assay: Synergistic antibacterial activity against Klebsiella pneumoniae 729/1679 producing KPC-3 assessed as cefepime MIC at 4 ug/ml by broth microdilution method). Conditions: dose 4 µg/ml.
Type: functional
Outline: (§1)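 Broth microdilution per CLSI guidelines, using custom frozen panels. […] Each partner drug was also tested alone. MICs were run in triplicate and the modal value is reported.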

Compound	MIC
O=C(NNC(=O)[C@@H]1CC[C@@H]2CN1C(=O)N2OS(=O)(=O)O)[C@@H]1CCNC1	≤ 0.12 µg/mL

These molecules were tested on Klebsiella pneumoniae (assay: Synergistic antibacterial activity against Klebsiella pneumoniae 729/1679 producing KPC-3 assessed as cefepime MIC at 8 ug/ml by broth microdilution method). Conditions: dose 8 µg/ml.
Type: functional
Outline: as §1

Compound	MIC
O=C(NNC(=O)[C@@H]1CC[C@@H]2CN1C(=O)N2OS(=O)(=O)O)[C@@H]1CCNC1	≤ 0.12 µg/mL

The molecules below were run on Klebsiella pneumoniae (assay: Synergistic antibacterial activity against Klebsiella pneumoniae 1398/2291 producing KPC-3 assessed as meropenem MIC at 4 ug/ml by broth microdilution method). Conditions: dose 4 µg/ml.
Type: functional
Outline: as §1

Compound	MIC
O=C(NNC(=O)[C@@H]1CC[C@@H]2CN1C(=O)N2OS(=O)(=O)O)[C@@H]1CCNC1	≤ 0.12 µg/mL

The molecules below were run on Acinetobacter baumannii (assay: Synergistic antibacterial activity against ADC deleted Acinetobacter baumannii transfected with pWH1266 producing OXA-24/40 assessed as meropenem MIC at 4 ug/ml by broth microdilution method). Conditions: dose 4 µg/ml.
Type: functional

Compound	MIC
O=C(NNC(=O)[C@@H]1CC[C@@H]2CN1C(=O)N2OS(=O)(=O)O)[C@@H]1CCNC1	> 16 µg/mL

These molecules were tested on Klebsiella pneumoniae (assay: Synergistic antibacterial activity against Klebsiella pneumoniae 1315/2198 producing KPC-3 assessed as meropenem MIC at 4 ug/ml by broth microdilution method). Conditions: dose 4 µg/ml.
Type: functional
Outline: as §1

Compound	MIC
O=C(NNC(=O)[C@@H]1CC[C@@H]2CN1C(=O)N2OS(=O)(=O)O)[C@@H]1CCNC1	≤ 0.12 µg/mL

The molecules below were run on Klebsiella pneumoniae (assay: Synergistic antibacterial activity against Klebsiella pneumoniae 776/1742 producing KPC-2 assessed as meropenem MIC at 4 ug/ml by broth microdilution method). Conditions: dose 4 µg/ml.
Type: functional

Compound	MIC
O=C(NNC(=O)[C@@H]1CC[C@@H]2CN1C(=O)N2OS(=O)(=O)O)[C@@H]1CCNC1	≤ 0.12 µg/mL

Each molecule was assayed on Acinetobacter baumannii (assay: Synergistic antibacterial activity against Acinetobacter baumannii PR381 producing OXA-24/40 assessed as cefepime MIC at 4 ug/ml by broth microdilution method). Conditions: dose 4 µg/ml.
Type: functional

Compound	MIC
O=C(NNC(=O)[C@@H]1CC[C@@H]2CN1C(=O)N2OS(=O)(=O)O)[C@@H]1CCNC1	16 µg/mL

These molecules were tested on Pseudomonas aeruginosa (assay: Synergistic antibacterial activity against Pseudomonas aeruginosa CL232 assessed as meropenem MIC at 8 ug/ml by broth microdilution method). Conditions: dose 8 µg/ml.
Type: functional

Compound	MIC
O=C(NNC(=O)[C@@H]1CC[C@@H]2CN1C(=O)N2OS(=O)(=O)O)[C@@H]1CCNC1	16 µg/mL

What follows are molecules tested on Klebsiella pneumoniae (assay: Synergistic antibacterial activity against Klebsiella pneumoniae 1108/1989 producing KPC-3 assessed as meropenem MIC at 8 ug/ml by broth microdilution method). Conditions: dose 8 µg/ml.
Type: functional
Outline: as §1

Compound	MIC
O=C(NNC(=O)[C@@H]1CC[C@@H]2CN1C(=O)N2OS(=O)(=O)O)[C@@H]1CCNC1	≤ 0.12 µg/mL

The molecules below were run on Klebsiella pneumoniae (assay: Synergistic antibacterial activity against Klebsiella pneumoniae 776/1742 producing KPC-2 assessed as meropenem MIC at 8 ug/ml by broth microdilution method). Conditions: dose 8 µg/ml.
Type: functional

Compound	MIC
O=C(NNC(=O)[C@@H]1CC[C@@H]2CN1C(=O)N2OS(=O)(=O)O)[C@@H]1CCNC1	≤ 0.12 µg/mL

Each molecule was assayed on Klebsiella pneumoniae (assay: Synergistic antibacterial activity against Klebsiella pneumoniae 1084/1957 producing KPC-3 assessed as meropenem MIC at 8 ug/ml by broth microdilution method). Conditions: dose 8 µg/ml.
Type: functional
Outline: as §1

Compound	MIC
O=C(NNC(=O)[C@@H]1CC[C@@H]2CN1C(=O)N2OS(=O)(=O)O)[C@@H]1CCNC1	≤ 0.12 µg/mL

The molecules below were run on Escherichia coli (assay: Synergistic antibacterial activity against Escherichia coli DH10B transfected with pBC SK (-) OXA-48 assessed as meropenem MIC at 4 ug/ml by broth microdilution method). Conditions: dose 4 µg/ml.
Type: functional
Outline: as §1

Compound	MIC
O=C(NNC(=O)[C@@H]1CC[C@@H]2CN1C(=O)N2OS(=O)(=O)O)[C@@H]1CCNC1	≤ 0.12 µg/mL

Each molecule was assayed on Acinetobacter baumannii (assay: Synergistic antibacterial activity against ADC deleted Acinetobacter baumannii assessed as cefepime MIC at 8 ug/ml by broth microdilution method). Conditions: dose 8 µg/ml.
Type: functional

Compound	MIC
O=C(NNC(=O)[C@@H]1CC[C@@H]2CN1C(=O)N2OS(=O)(=O)O)[C@@H]1CCNC1	0.5 µg/mL

These molecules were tested on Klebsiella pneumoniae (assay: Synergistic antibacterial activity against Klebsiella pneumoniae 776/1742 producing KPC-2 assessed as cefepime MIC at 8 ug/ml by broth microdilution method). Conditions: dose 8 µg/ml.
Type: functional

Compound	MIC
O=C(NNC(=O)[C@@H]1CC[C@@H]2CN1C(=O)N2OS(=O)(=O)O)[C@@H]1CCNC1	≤ 0.12 µg/mL

Each molecule was assayed on Acinetobacter baumannii (assay: Synergistic antibacterial activity against Acinetobacter baumannii PR440 producing OXA-23/24/40 assessed as cefepime MIC at 4 ug/ml by broth microdilution method). Conditions: dose 4 µg/ml.
Type: functional

Compound	MIC
O=C(NNC(=O)[C@@H]1CC[C@@H]2CN1C(=O)N2OS(=O)(=O)O)[C@@H]1CCNC1	> 16 µg/mL

What follows are molecules tested on Acinetobacter baumannii (assay: Synergistic antibacterial activity against Acinetobacter baumannii PR474 producing OXA-23/24/40 assessed as meropenem MIC at 8 ug/ml by broth microdilution method). Conditions: dose 8 µg/ml.
Type: functional

Compound	MIC
O=C(NNC(=O)[C@@H]1CC[C@@H]2CN1C(=O)N2OS(=O)(=O)O)[C@@H]1CCNC1	> 16 µg/mL

Each molecule was assayed on Klebsiella pneumoniae (assay: Synergistic antibacterial activity against Klebsiella pneumoniae jefferson 1773 producing OXA-181 assessed as cefepime MIC at 4 ug/ml by broth microdilution method). Conditions: dose 4 µg/ml.
Type: functional

Compound	MIC
O=C(NNC(=O)[C@@H]1CC[C@@H]2CN1C(=O)N2OS(=O)(=O)O)[C@@H]1CCNC1	≤ 0.12 µg/mL

The molecules below were run on Acinetobacter baumannii (assay: Synergistic antibacterial activity against Acinetobacter baumannii PR381 producing OXA-24/40 assessed as meropenem MIC at 4 ug/ml by broth microdilution method). Conditions: dose 4 µg/ml.
Type: functional

Compound	MIC
O=C(NNC(=O)[C@@H]1CC[C@@H]2CN1C(=O)N2OS(=O)(=O)O)[C@@H]1CCNC1	> 16 µg/mL

What follows are molecules tested on Pseudomonas aeruginosa (assay: Synergistic antibacterial activity against Pseudomonas aeruginosa 839 assessed as meropenem MIC at 8 ug/ml by broth microdilution method). Conditions: dose 8 µg/ml.
Type: functional

Compound	MIC
O=C(NNC(=O)[C@@H]1CC[C@@H]2CN1C(=O)N2OS(=O)(=O)O)[C@@H]1CCNC1	≤ 0.12 µg/mL

These molecules were tested on Klebsiella pneumoniae (assay: Synergistic antibacterial activity against Klebsiella pneumoniae 935/1884 producing KPC-3 assessed as meropenem MIC at 4 ug/ml by broth microdilution method). Conditions: dose 4 µg/ml.
Type: functional

Compound	MIC
O=C(NNC(=O)[C@@H]1CC[C@@H]2CN1C(=O)N2OS(=O)(=O)O)[C@@H]1CCNC1	≤ 0.12 µg/mL

Each molecule was assayed on Klebsiella pneumoniae (assay: Synergistic antibacterial activity against Klebsiella pneumoniae 1354/2241 producing KPC-3 assessed as cefepime MIC at 4 ug/ml by broth microdilution method). Conditions: dose 4 µg/ml.
Type: functional
Outline: as §1

Compound	MIC
O=C(NNC(=O)[C@@H]1CC[C@@H]2CN1C(=O)N2OS(=O)(=O)O)[C@@H]1CCNC1	≤ 0.12 µg/mL

Each molecule was assayed on Escherichia coli (assay: Synergistic antibacterial activity against Escherichia coli DH10B transfected with pBC SK (-) KPC-3 assessed as cefepime MIC at 8 ug/ml by broth microdilution method). Conditions: dose 8 µg/ml.
Type: functional

Compound	MIC
O=C(NNC(=O)[C@@H]1CC[C@@H]2CN1C(=O)N2OS(=O)(=O)O)[C@@H]1CCNC1	≤ 0.12 µg/mL

What follows are molecules tested on Acinetobacter baumannii (assay: Synergistic antibacterial activity against Acinetobacter baumannii PR323 producing OXA-24/40 assessed as meropenem MIC at 4 ug/ml by broth microdilution method). Conditions: dose 4 µg/ml.
Type: functional

Compound	MIC
O=C(NNC(=O)[C@@H]1CC[C@@H]2CN1C(=O)N2OS(=O)(=O)O)[C@@H]1CCNC1	> 16 µg/mL

What follows are molecules tested on Klebsiella pneumoniae (assay: Synergistic antibacterial activity against Klebsiella pneumoniae 901/1860 producing KPC-3 assessed as meropenem MIC at 8 ug/ml by broth microdilution method). Conditions: dose 8 µg/ml.
Type: functional

Compound	MIC
O=C(NNC(=O)[C@@H]1CC[C@@H]2CN1C(=O)N2OS(=O)(=O)O)[C@@H]1CCNC1	≤ 0.12 µg/mL

These molecules were tested on Klebsiella pneumoniae (assay: Synergistic antibacterial activity against Klebsiella pneumoniae 761/1723 producing KPC-3 assessed as cefepime MIC at 8 ug/ml by broth microdilution method). Conditions: dose 8 µg/ml.
Type: functional
Outline: as §1

Compound	MIC
O=C(NNC(=O)[C@@H]1CC[C@@H]2CN1C(=O)N2OS(=O)(=O)O)[C@@H]1CCNC1	≤ 0.12 µg/mL

What follows are molecules tested on Escherichia coli (assay: Synergistic antibacterial activity against Escherichia coli DH10B transfected with pBC SK (-) OXA-48 assessed as cefepime MIC at 4 ug/ml by broth microdilution method). Conditions: dose 4 µg/ml.
Type: functional
Outline: as §1

Compound	MIC
O=C(NNC(=O)[C@@H]1CC[C@@H]2CN1C(=O)N2OS(=O)(=O)O)[C@@H]1CCNC1	≤ 0.12 µg/mL

These molecules were tested on Klebsiella pneumoniae (assay: Synergistic antibacterial activity against Klebsiella pneumoniae 761/1723 producing KPC-3 assessed as cefepime MIC at 4 ug/ml by broth microdilution method). Conditions: dose 4 µg/ml.
Type: functional
Outline: as §1

Compound	MIC
O=C(NNC(=O)[C@@H]1CC[C@@H]2CN1C(=O)N2OS(=O)(=O)O)[C@@H]1CCNC1	≤ 0.12 µg/mL

What follows are molecules tested on Klebsiella pneumoniae (assay: Synergistic antibacterial activity against Klebsiella pneumoniae 1398/2291 producing KPC-3 assessed as cefepime MIC at 8 ug/ml by broth microdilution method). Conditions: dose 8 µg/ml.
Type: functional
Outline: as §1

Compound	MIC
O=C(NNC(=O)[C@@H]1CC[C@@H]2CN1C(=O)N2OS(=O)(=O)O)[C@@H]1CCNC1	≤ 0.12 µg/mL

What follows are molecules tested on Bacteria (assay: Inhibition of bacteria KPC-2 assessed as half life using nitrocefin as substrate). Conditions: not given.

Compound	T1/2
O=C(NNC(=O)[C@@H]1CC[C@@H]2CN1C(=O)N2OS(=O)(=O)O)[C@@H]1CCNC1	33 min

The molecules below were run on Acinetobacter baumannii (assay: Synergistic antibacterial activity against Acinetobacter baumannii PR440 producing OXA-23/24/40 assessed as cefepime MIC at 8 ug/ml by broth microdilution method). Conditions: dose 8 µg/ml.
Type: functional

Compound	MIC
O=C(NNC(=O)[C@@H]1CC[C@@H]2CN1C(=O)N2OS(=O)(=O)O)[C@@H]1CCNC1	> 16 µg/mL

What follows are molecules tested on Klebsiella pneumoniae (assay: Synergistic antibacterial activity against Klebsiella pneumoniae 1354/2241 producing KPC-3 assessed as meropenem MIC at 4 ug/ml by broth microdilution method). Conditions: dose 4 µg/ml.
Type: functional
Outline: as §1

Compound	MIC
O=C(NNC(=O)[C@@H]1CC[C@@H]2CN1C(=O)N2OS(=O)(=O)O)[C@@H]1CCNC1	≤ 0.12 µg/mL

Each molecule was assayed on Acinetobacter baumannii (assay: Synergistic antibacterial activity against Acinetobacter baumannii PR363 producing OXA-23 assessed as meropenem MIC at 8 ug/ml by broth microdilution method). Conditions: dose 8 µg/ml.
Type: functional

Compound	MIC
O=C(NNC(=O)[C@@H]1CC[C@@H]2CN1C(=O)N2OS(=O)(=O)O)[C@@H]1CCNC1	> 16 µg/mL
